# Assay results collected from several papers.
# Compare with care: the assays were run in different laboratories.
# PPARA: Peroxisome proliferator-activated receptor alpha (PPARA, Homo sapiens, UniProt Q07869)
# CASP1: Caspase-1 (CASP1, Homo sapiens, UniProt P29466)
# ADRA1B: Alpha-1B adrenergic receptor (ADRA1B, Homo sapiens, UniProt P35368)
SMILES,target,effect on,action,technique,pH,Ki
CC(=O)N[C@@H](CCCNC(=N)N)C(=O)NCCOCCOCC(=O)N[C@H](CC(=O)O)C(=O)N1CCC[C@H]1B(O)O,"Prolyl endopeptidase (PREP, Homo sapiens, UniProt P48147)",enzyme activity,inhibitor,fluorescence,,23.9 nM
Cc1c(C)n(Cc2ccc(-c3ccccc3C(=O)O)cc2)c2ccc(C(=O)N[C@@H](C)c3ccc([N+](=O)[O-])cc3)cc12,PPARA,ligand displacement,,TR-FRET,,11200 nM
O=c1c(O)c(-c2cc(O)c(O)c(O)c2)oc2cc(O)cc(O)c12,CASP1,enzyme activity,inhibitor,fluorescence,,14300 nM
CS(=O)(=O)Nc1ccc[nH]c1=S,"Insulin-degrading enzyme (IDE, Homo sapiens, UniProt P14735)",cell-free assay,inhibitor,,,> 200000 nM
COc1ccccc1N1CCN(CCCCN2CCc3ccccc3C2=O)CC1,ADRA1B,ligand displacement,,radioligand,,76.6 nM
NCCCCC(c1ccccc1)(c1ccccc1)c1ccccc1,"Kinesin-like protein KIF11 (KIF11, Homo sapiens, UniProt P52732)",ATPase activity,inhibitor,,,1670 nM
O=C(Nc1ccc(Oc2ncccn2)cc1C(=O)O)c1ccc(Cl)cc1Cl,PPARA,ligand displacement,,TR-FRET,,4420 nM
CC(=O)N[C@@H](CC(C)C)C(=O)N[C@@H](CC(C)C)C(=O)N[C@@H](CCCN=C(N)N)C(=O)N[C@H](C(=O)N[C@@H](CCCCN)C(=O)N[C@@H](CCCN=C(N)N)C(N)=O)C(C)C,"Proprotein convertase subtilisin/kexin type 7 (Homo sapiens, UniProt Q16549)",enzyme activity,inhibitor,,,2700 nM
CCCC[C@H](NC(=O)C1CN(C)C1)c1ncc(-c2cc3ccccc3nc2OC)[nH]1,"Histone deacetylase 3 (HDAC3, Homo sapiens, UniProt O15379)",enzyme activity,inhibitor,,,273 nM
CCCCN1CCC(COC(=O)c2ccc(N)c(OCF)c2)CC1,ADRA1B,cell-free assay,,radioligand,,> 10000 nM
CC[C@H](C)[C@H](NC(=O)[C@H](CCCNC(=N)N)NC(=O)[C@H](CCCNC(=N)N)NC(=O)[C@H](CC(C)C)NC(=O)CNC(=O)[C@H](CCC(N)=O)NC(=O)[C@H](C)NC(=O)[C@@H](NC(=O)[C@H](Cc1c[nH]c2ccccc12)NC(=O)[C@@H](NC(=O)[C@H](CCC(=O)O)NC(=O)[C@@H]1CCCN1C(=O)[C@H](CCCNC(=N)N)NC(C)=O)[C@@H](C)CC)[C@@H](C)CC)C(=O)NCC(=O)N[C@@H](CC(=O)O)C(=O)N[C@H](C(=O)N[C@@H](Cc1c[nH]c2ccccc12)C(=O)N[C@@H](CC(N)=O)C(=O)N[C@@H](C)C(=O)N[C@@H](Cc1ccc(O)cc1)C(=O)N[C@@H](Cc1ccc(O)cc1)C(=O)N[C@@H](C)C(=O)N[C@@H](CCCNC(=N)N)C(N)=O)[C@@H](C)O,"Bcl-2-related protein A1 (Homo sapiens, UniProt Q16548)",ligand displacement,,FP,pH 7.8,8 nM
O=c1c(O)c(-c2ccc(O)cc2)oc2cc(O)cc(O)c12,CASP1,enzyme activity,inhibitor,fluorescence,,> 300000 nM
O=C1c2ccccc2CCCN1CCCCN1CCN(c2ccccn2)CC1,ADRA1B,ligand displacement,,radioligand,,2540 nM
